Measurements as given in ChEMBL document CHEMBL1140216, “Triazine compounds as antagonists at Bv8-prokineticin receptors” (J Med Chem, 2008).

Tests used:
Prokineticin receptor 1 [1] = biological target: T1, Prokineticin receptor 1 (Homo sapiens, UniProt Q8TCW9); experiment: Displacement of [I125]MIT from PKR1 expressed in CHO cell membrane; assay type: cell membranes
Prokineticin receptor 2 [2] = biological target: T2, Prokineticin receptor 2 (Homo sapiens, UniProt Q8NFJ6); experiment: Displacement of [I125]MIT from PKR2 expressed in CHO cell membrane; assay type: cell membranes
T2 sequence (Q8NFJ6 whole entry): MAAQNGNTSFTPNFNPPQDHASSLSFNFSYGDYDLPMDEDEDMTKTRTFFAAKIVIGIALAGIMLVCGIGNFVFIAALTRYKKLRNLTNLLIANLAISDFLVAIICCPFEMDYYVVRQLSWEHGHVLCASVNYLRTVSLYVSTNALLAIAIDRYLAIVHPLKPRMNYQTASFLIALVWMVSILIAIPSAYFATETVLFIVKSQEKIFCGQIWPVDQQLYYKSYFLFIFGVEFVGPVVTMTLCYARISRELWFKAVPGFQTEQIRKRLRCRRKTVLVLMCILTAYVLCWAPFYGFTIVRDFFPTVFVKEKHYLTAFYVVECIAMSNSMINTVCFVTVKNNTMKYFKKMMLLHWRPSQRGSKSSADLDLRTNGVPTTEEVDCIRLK

Prokineticin receptor 1 [3] = biological target: T1, Prokineticin receptor 1; experiment: Antagonist activity at PKR1 expressed in CHO cell membrane assessed as reduction of Bv8-induced increase in intracellular calcium level at 10 uM; assay type: functional, cell-based; set-up: scale not given: the % may be the effect or the level left
Summary of the method: (§1)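 Intact CHO cells transfected with PKR1 or PKR2. Compound preincubated 4 min, then challenged with 1 nM Bv8, and fluorescence followed for 2 min. Intracellular Ca2+ was read as the 340/380 nm […] ratio, and the result was scored as the percentage of cells responding to Bv8.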

Prokineticin receptor 2 [4] = biological target: T2, Prokineticin receptor 2; experiment: Antagonist activity at PKR2 expressed in CHO cell membrane assessed as reduction of Bv8-induced increase in intracellular calcium level at 10 uM; assay type: functional, cell-based; set-up: scale not given: the % may be the effect or the level left; summary of the method: as §1
Prokineticin receptor 1 [5] = biological target: T1, Prokineticin receptor 1; experiment: Antagonist activity at PKR1 expressed in CHO cell membrane assessed as reduction of Bv8-induced increase in intracellular calcium level at 1 mM; assay type: functional, cell-based; set-up: scale not given: the % may be the effect or the level left; summary of the method: as §1
Prokineticin receptor 2 [6] = biological target: T2, Prokineticin receptor 2; experiment: Antagonist activity at PKR2 expressed in CHO cell membrane assessed as reduction of Bv8-induced increase in intracellular calcium level at 1 mM; assay type: functional, cell-based; set-up: scale not given: the % may be the effect or the level left; summary of the method: as §1
Prokineticin receptor 1 [7] = biological target: T1, Prokineticin receptor 1; experiment: Antagonist activity at PKR1 expressed in CHO cell membrane assessed as reduction of Bv8-induced increase in intracellular calcium level at 100 uM; assay type: functional, cell-based; set-up: scale not given: the % may be the effect or the level left; summary of the method: as §1
Prokineticin receptor 1 [8] = biological target: T1, Prokineticin receptor 1; experiment: Antagonist activity at PKR1 expressed in CHO cell membrane assessed as reduction of Bv8-induced increase in intracellular calcium level at 100 nM; assay type: functional, cell-based; set-up: scale not given: the % may be the effect or the level left; summary of the method: as §1
Prokineticin receptor 2 [9] = biological target: T2, Prokineticin receptor 2; experiment: Antagonist activity at PKR2 expressed in CHO cell membrane assessed as reduction of Bv8-induced increase in intracellular calcium level at 100 nM; assay type: functional, cell-based; set-up: scale not given: the % may be the effect or the level left; summary of the method: as §1
Prokineticin receptor 1 [10] = biological target: T1, Prokineticin receptor 1; experiment: Antagonist activity at PKR1 expressed in CHO cell membrane assessed as reduction of Bv8-induced increase in intracellular calcium level at 300 nM; assay type: functional, cell-based; set-up: scale not given: the % may be the effect or the level left; summary of the method: as §1
Prokineticin receptor 2 [11] = biological target: T2, Prokineticin receptor 2; experiment: Antagonist activity at PKR2 expressed in CHO cell membrane assessed as reduction of Bv8-induced increase in intracellular calcium level at 300 nM; assay type: functional, cell-based; set-up: scale not given: the % may be the effect or the level left; summary of the method: as §1
[12] = Selectivity for ratio of Ki for PKR2 to Ki for PKR1

T1 sequence (Q8TCW9 whole entry): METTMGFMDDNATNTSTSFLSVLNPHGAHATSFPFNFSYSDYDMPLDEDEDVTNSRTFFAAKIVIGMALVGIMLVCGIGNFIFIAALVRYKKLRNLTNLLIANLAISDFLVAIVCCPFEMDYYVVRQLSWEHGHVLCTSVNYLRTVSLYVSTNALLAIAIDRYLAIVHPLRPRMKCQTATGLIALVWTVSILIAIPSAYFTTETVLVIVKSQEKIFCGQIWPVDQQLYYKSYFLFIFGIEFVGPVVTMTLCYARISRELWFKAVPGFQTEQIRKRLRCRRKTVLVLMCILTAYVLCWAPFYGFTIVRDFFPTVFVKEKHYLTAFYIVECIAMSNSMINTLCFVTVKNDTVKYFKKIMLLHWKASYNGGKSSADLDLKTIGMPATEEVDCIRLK

A Ki (Prokineticin receptor 1 [1]) of 0.44 µM, a Ki (Prokineticin receptor 2 [2]) of 23.4 µM and an Activity (Prokineticin receptor 1 [3]) of 90% were found for CCc1ccc(Cn2c(=O)nc(NCCN)n(Cc3ccc(OC)cc3)c2=O)cc1 in this work. It also gave an Activity (Prokineticin receptor 2 [4]) of 89%, an Activity (Prokineticin receptor 1 [5]) of 0.3% and an Activity (Prokineticin receptor 2 [6]) of 2%.
An Activity (Prokineticin receptor 1 [7]) of 91% was found for CCc1ccc(Cn2c(=O)nc(NCCNC3=NCCN3)n(Cc3ccc(OC)cc3)c2=O)cc1 in this work.
A Ki (Prokineticin receptor 1 [1]) of 4.72 µM and a Ki (Prokineticin receptor 2 [2]) of 71.2 µM were found for CCc1ccc(Cn2c(=O)nc(NCCN=C3NCCN3)n(Cc3ccc(OC)cc3)c2=O)cc1 in this work.
A Ki (Prokineticin receptor 1 [1]) of 0.022 µM, a Ki (Prokineticin receptor 2 [2]) of 1.61 µM and an Activity (Prokineticin receptor 1 [8]) of 52% were found for CCc1ccc(Cn2c(=O)nc(NCCNC(=N)N)n(Cc3ccc(OC)cc3)c2=O)cc1 in this work. For the same molecule, the Activity (Prokineticin receptor 2 [9]) was 48%, the Activity (Prokineticin receptor 1 [10]) was 4% and the Activity (Prokineticin receptor 2 [11]) was 6%. For the same molecule, the Ratio Ki [12] was 70.
